Measured values as given in ChEMBL document CHEMBL1148646, “6-N,N-dimethylamino-2,3-naphthalimide: a new environment-sensitive fluorescent probe in delta- and mu-selective opioid peptides” (J Med Chem, 2006).
Residues, ends and D or L forms follow the SMILES beside them.

Tests used:
[1] = molecular target: Delta-type opioid receptor (Mus musculus) (UniProt P32300); test: (§1) Functional bioactivity against delta opioid receptor in mouse vas deferens; assay type: tissue-based
Summary of the method: (§2)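 MVD strips field-stimulated with supramaximal bipolar rectangular pulses. Agonist read-out is inhibition of the electrically evoked twitch, referenced to deltorphin C, with IC50 taken from dose-response curves. For antagonism, compound is added 5 min before deltorphin C, and pA2 comes from Schild plot of the rightward curve shift. At least six experiments on fresh tissue; mean ± SE.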

[2] = molecular target: Delta-type opioid receptor (Rattus norvegicus, UniProt P33533); test: Displacement of [3H]deltorphin C from rat delta opioid receptor in brain P2 synaptosomes; assay type: subcellular
Sequence of Delta-type opioid receptor (Rattus norvegicus, UniProt P33533) (P33533 whole entry): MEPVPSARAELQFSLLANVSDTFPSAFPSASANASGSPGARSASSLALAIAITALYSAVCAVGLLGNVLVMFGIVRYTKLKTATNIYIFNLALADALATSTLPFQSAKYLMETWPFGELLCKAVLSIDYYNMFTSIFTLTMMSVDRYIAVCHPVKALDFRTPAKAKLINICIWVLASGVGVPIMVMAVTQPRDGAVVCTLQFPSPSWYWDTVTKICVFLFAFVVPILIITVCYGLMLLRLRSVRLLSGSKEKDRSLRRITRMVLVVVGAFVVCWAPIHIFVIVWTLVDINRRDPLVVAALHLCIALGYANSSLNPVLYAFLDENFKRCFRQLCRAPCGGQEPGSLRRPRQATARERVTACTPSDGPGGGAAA
Summary of the method: (§3)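 Rat brain synaptosome (P2) membranes, preincubated to remove endogenous opioid peptides, stored at -80 °C in buffered 20% glycerol. Five to eight ligand concentrations, each in duplicate, with independent repeats on different synaptosome preparations. Bound radioligand collected on glass fiber filters soaked in 0.1% polyethylenimine and washed thrice in ice-cold buffered BSA. Ki by Cheng-Prusoff; mean ± SE.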

Mu-type opioid receptor [3] = molecular target: Mu-type opioid receptor (Rattus norvegicus, UniProt P33535); test: Displacement of [3H]DAMGO from rat mu opioid receptor in brain P2 synaptosomes; assay type: subcellular; summary of the method: as §3
Sequence of Mu-type opioid receptor (Rattus norvegicus, UniProt P33535) (P33535 whole entry): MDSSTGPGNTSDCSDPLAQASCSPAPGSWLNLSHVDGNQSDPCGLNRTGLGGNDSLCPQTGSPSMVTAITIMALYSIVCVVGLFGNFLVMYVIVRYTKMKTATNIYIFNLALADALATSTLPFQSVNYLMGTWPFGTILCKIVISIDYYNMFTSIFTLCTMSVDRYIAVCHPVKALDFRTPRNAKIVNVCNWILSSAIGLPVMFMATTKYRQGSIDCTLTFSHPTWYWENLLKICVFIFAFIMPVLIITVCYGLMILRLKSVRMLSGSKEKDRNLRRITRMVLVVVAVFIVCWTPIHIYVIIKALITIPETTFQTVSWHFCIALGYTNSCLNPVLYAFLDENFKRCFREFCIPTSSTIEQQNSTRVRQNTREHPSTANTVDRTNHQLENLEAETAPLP

Mu-type opioid receptor [4] = molecular target: Mu-type opioid receptor (Cavia porcellus, UniProt P97266); test: Functional bioactivity against mu opioid receptor in guinea-pig ileum; assay type: tissue-based
Sequence of Mu-type opioid receptor (Cavia porcellus, UniProt P97266) (P97266 whole entry): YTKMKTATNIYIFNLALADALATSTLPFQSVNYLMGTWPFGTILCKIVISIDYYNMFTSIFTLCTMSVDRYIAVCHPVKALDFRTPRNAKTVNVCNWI
Summary of the method: as §2, with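 “Myenteric plexus-longitudinal muscle from male guinea pig ileum,” for “MVD strips”, “dermorphin,” for “deltorphin C,”, “plot.” for “plot of the rightward curve shift.”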

[5] = molecular target: Delta-type opioid receptor (Mus musculus, UniProt P32300); test: as §1; assay type: tissue-based; summary of the method: as §2
Sequence of Delta-type opioid receptor (Mus musculus, UniProt P32300) (P32300 whole entry): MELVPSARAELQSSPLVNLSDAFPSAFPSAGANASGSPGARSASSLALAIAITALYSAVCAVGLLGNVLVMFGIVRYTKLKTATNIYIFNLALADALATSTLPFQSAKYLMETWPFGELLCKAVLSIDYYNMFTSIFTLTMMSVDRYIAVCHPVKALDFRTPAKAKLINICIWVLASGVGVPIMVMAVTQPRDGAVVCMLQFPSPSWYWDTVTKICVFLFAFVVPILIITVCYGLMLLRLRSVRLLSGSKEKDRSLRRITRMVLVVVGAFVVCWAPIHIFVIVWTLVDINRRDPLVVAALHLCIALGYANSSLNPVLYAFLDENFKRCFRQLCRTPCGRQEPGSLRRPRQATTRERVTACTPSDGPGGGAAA

[6] = molecular target: Opioid receptors; mu & delta (Rattus norvegicus) (UniProt P33533+P33535); test: Selectivity for rat delta opioid receptor over mu opioid receptor; assay type: protein assay
Sequence of Opioid receptors; mu & delta (Rattus norvegicus) (P33533 whole entry, looked up): as the sequence (P33533 whole entry) above
Sequence of Opioid receptors; mu & delta (Rattus norvegicus) (P33535 whole entry, looked up): as the sequence (P33535 whole entry) above

Sequence of Delta-type opioid receptor (Mus musculus) (P32300 whole entry): as the sequence (P32300 whole entry) above

In the case of CN(C)c1ccc2cc3c(cc2c1)C(=O)N(CC(NC(=O)CCCCCNC(=O)[C@H](Cc1ccccc1)NC(=O)[C@H](Cc1ccccc1)NC(=O)[C@@H]1CCCN1C(=O)[C@@H](N)Cc1ccc(O)cc1)C(N)=O)C3=O (some centres not stated) (HELM PEPTIDE1{Y.P.F.F.[O=C(CCCCCN[*:1])[*:2]].[CN(C)c1ccc2cc3c(cc2c1)C(=O)N(CC(N[*:1])C(=O)[*:2])C3=O].[am]}$$$$V2.0), the max activation [1] is reported as 29% and the Activity ([1]; filed as partial agonist) is reported as “Partial agonist”.
For Cc1cc(O)cc(C)c1C[C@H](N)C(=O)N1Cc2ccccc2C[C@H]1C(=O)N[C@@H](CCC(=O)O)C(=O)NCCCCCC(=O)N[C@@H](CN1C(=O)c2cc3ccc(N(C)C)cc3cc2C1=O)C(N)=O, the Ki [2] was 0.158 nM, the Ki (Mu-type opioid receptor [3]) was 41.3 nM and the IC50 (Mu-type opioid receptor [4]) was 244 nM.
CN(C)c1ccc2cc3c(cc2c1)C(=O)N(C[C@H](NC(=O)CCCCCNC(=O)[C@H](Cc1ccccc1)NC(=O)[C@H](Cc1ccccc1)NC(=O)[C@@H]1CCCN1C(=O)[C@@H](N)Cc1ccc(O)cc1)C(N)=O)C3=O (HELM PEPTIDE1{Y.P.F.F.[O=C(CCCCCN[*:1])[*:2]].[CN(C)c1ccc2cc3c(cc2c1)C(=O)N(C[C@H](N[*:1])C(=O)[*:2])C3=O].[am]}$$$$V2.0) gave a Ki [2] of 5940 nM, a Ki (Mu-type opioid receptor [3]) of 244 nM and an IC50 [5] of 300 nM. It also gave an IC50 (Mu-type opioid receptor [4]) of 253 nM.
Cc1cc(O)cc(C)c1C[C@H](N)C(=O)N1Cc2ccccc2C[C@H]1C(=O)N[C@@H](CCC(=O)O)C(=O)N[C@@H](CN1C(=O)c2cc3ccc(N(C)C)cc3cc2C1=O)C(N)=O (HELM PEPTIDE1{[Cc1cc(O)cc(C)c1C[C@H](N)C(=O)[*:2]].[Tic].E.[CN(C)c1ccc2cc3c(cc2c1)C(=O)N(C[C@H](N[*:1])C(=O)[*:2])C3=O].[am]}$$$$V2.0) was tested, and the Ki [2] was 7.8 nM, the Ki (Mu-type opioid receptor [3]) was 7880 nM and the IC50 (Mu-type opioid receptor [4]) was 100 nM.
In the case of CN(C)c1ccc2cc3c(cc2c1)C(=O)N(CC(NC(=O)[C@@H]1CCCN1C(=O)[C@@H](N)Cc1ccc(O)cc1)C(=O)N[C@@H](Cc1ccccc1)C(N)=O)C3=O (some centres not stated), the Ratio Ki [6] is reported as 4.1, the max activation [1] is reported as 22% and the Activity ([1]; filed as partial agonist) is reported as “Partial agonist”.
With N[C@@H](Cc1ccc(O)cc1)C(=O)N1CCC[C@H]1C(=O)N[C@@H](Cc1ccccc1)C(=O)N[C@@H](Cc1ccccc1)C(=O)NCCCCC/N=C(S)/N=C1/C=CC(=C2c3ccc(O)cc3Oc3cc(O)ccc32)C(C(=O)O)=C1 the Ki [2] was 668 nM, the Ki (Mu-type opioid receptor [3]) was 252 nM and the max activation [1] was 20%. For the same compound, the Activity ([1]; filed as partial agonist) was “Partial agonist”, the IC50 [5] was 200 nM and the IC50 (Mu-type opioid receptor [4]) was 120 nM.
For Cc1cc(O)cc(C)c1C[C@H](N)C(=O)N1Cc2ccccc2CC1C(=O)N[C@@H](CCC(=O)O)C(=O)NCCCCCC(=O)NC(CN1C(=O)c2cc3ccc(N(C)C)cc3cc2C1=O)C(N)=O (some centres not stated), the Ratio Ki [6] was 261 and the Activity ([1]; filed as antagonist) was “Antagonist”.
For CN(C)c1ccc2cc3c(cc2c1)C(=O)N(C[C@H](NC(=O)[C@@H]1CCCN1C(=O)[C@@H](N)Cc1ccc(O)cc1)C(=O)N[C@@H](Cc1ccccc1)C(N)=O)C3=O, the Ki [2] was 839 nM, the Ki (Mu-type opioid receptor [3]) was 3420 nM and the IC50 [5] was 500 nM. The IC50 (Mu-type opioid receptor [4]) was 389 nM.
